Laboratory results taken from ChEMBL document CHEMBL1122179, “1-(alkylamino)isochromans: hypotensives with peripheral and central activities” (J Med Chem, 1982).
Active and inactive are the calls of the source. The rule behind the calls is not given here.

Legend:
Rattus norvegicus [1] = experiment: Delta BP refers to oral hypotensive activity of compound which is evaluated at 4 hr and 24 hr in restrained, normotensive conscious rats at a dose of 50 mg/kg; -19/-9; assay type: functional
Summary of the method: (§1)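 Female Sprague-Dawley rats, normotensive, restrained in a towel. Blood pressure was read directly via chronic indwelling aortic cannulas exteriorized at the nape, before and 4 and 24 h after an oral dose suspended in carboxymethylcellulose (10 mL/kg). Values from two animals were averaged at each time; a mean change of at least 5 mmHg was taken as significant (p < 0.05).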

Rattus norvegicus [2] = experiment: Delta BP refers to oral hypotensive activity of compound which is evaluated at 4 hr and 24 hr in restrained, normotensive conscious rats at a dose of 50 mg/kg; -19/-21; assay type: functional; summary of the method: as §1
Rattus norvegicus [3] = experiment: Delta BP refers to oral hypotensive activity of compound which is evaluated at 4 hr and 24 hr in restrained, normotensive conscious rats at a dose of 50 mg/kg; -8/-1; assay type: functional; summary of the method: as §1
Rattus norvegicus [4] = experiment: Delta BP refers to oral hypotensive activity of compound which is evaluated at 4 hr and 24 hr in restrained, normotensive conscious rats at a dose of 50 mg/kg; assay type: functional, organism-based; set-up: dose 50 mg/kg; summary of the method: as §1
Rattus norvegicus [5] = experiment: Delta BP refers to oral hypotensive activity of compound which is evaluated at 4 hr and 24 hr in restrained, normotensive conscious rats at a dose of 50 mg/kg; -20/-5; assay type: functional; summary of the method: as §1
Rattus norvegicus [6] = experiment: Delta BP refers to oral hypotensive activity of compound which is evaluated at 4 hr and 24 hr in restrained, normotensive conscious rats at a dose of 50 mg/kg; 3/2; assay type: functional; summary of the method: as §1
Rattus norvegicus [7] = experiment: Delta BP refers to oral hypotensive activity of compound which is evaluated at 4 hr and 24 hr in restrained, normotensive conscious rats at a dose of 50 mg/kg; -9/-10; assay type: functional; summary of the method: as §1
Rattus norvegicus [8] = experiment: Delta BP refers to oral hypotensive activity of compound which is evaluated at 4 hr and 24 hr in restrained, normotensive conscious rats at a dose of 50 mg/kg; 0/-14; assay type: functional; summary of the method: as §1
Rattus norvegicus [9] = experiment: Delta BP refers to oral hypotensive activity of compound which is evaluated at 4 hr and 24 hr in restrained, normotensive conscious rats at a dose of 50 mg/kg; 2/2; assay type: functional; summary of the method: as §1
Rattus norvegicus [10] = experiment: Delta BP refers to oral hypotensive activity of compound which is evaluated at 4 hr and 24 hr in restrained, normotensive conscious rats at a dose of 15 mg/kg; -13/-14; assay type: functional; summary of the method: as §1
Rattus norvegicus [11] = experiment: Delta BP refers to oral hypotensive activity of compound which is evaluated at 4 hr and 24 hr in restrained, normotensive conscious rats at a dose of 50 mg/kg; -12/-5; assay type: functional; summary of the method: as §1
Rattus norvegicus [12] = experiment: Delta BP refers to oral hypotensive activity of compound which is evaluated at 4 hr and 24 hr in restrained, normotensive conscious rats at a dose of 50 mg/kg; -8/-10; assay type: functional; summary of the method: as §1
Rattus norvegicus [13] = experiment: Delta BP refers to oral hypotensive activity of compound which is evaluated at 4 hr and 24 hr in restrained, normotensive conscious rats at a dose of 50 mg/kg; -16/-26; assay type: functional; summary of the method: as §1
Rattus norvegicus [14] = experiment: Delta BP refers to oral hypotensive activity of compound which is evaluated at 4 hr and 24 hr in restrained, normotensive conscious rats at a dose of 50 mg/kg; -3/-1; assay type: functional; summary of the method: as §1
Rattus norvegicus [15] = experiment: Delta BP refers to oral hypotensive activity of compound which is evaluated at 4 hr and 24 hr in restrained, normotensive conscious rats at a dose of 50 mg/kg; -17/-16; assay type: functional; summary of the method: as §1
Rattus norvegicus [16] = experiment: Delta BP refers to oral hypotensive activity of compound which is evaluated at 4 hr and 24 hr in restrained, normotensive conscious rats at a dose of 50 mg/kg; -15/3; assay type: functional; summary of the method: as §1
Rattus norvegicus [17] = experiment: Delta BP refers to oral hypotensive activity of compound which is evaluated at 4 hr and 24 hr in restrained, normotensive conscious rats at a dose of 50 mg/kg; 0/-1; assay type: functional; summary of the method: as §1

## COc1cc2c(cc1OC)C(CCN1CCN(c3ccccc3C)CC1)OCC2 (centres undefined)
Rattus norvegicus [1]
  Delta blood pressure: -19 mmHg

## COc1cc2c(cc1OC)C(CCCN1CCN(c3ccccn3)CC1)(c1ccc(F)cc1)OCC2 (centres undefined)
Rattus norvegicus [2]
  Delta blood pressure: -19 mmHg

## COc1cc2c(cc1OC)C(C)(CCCN1CCN(c3ccc(Cl)cc3)CC1)OCC2 (centres undefined)
Rattus norvegicus [3]
  Delta blood pressure: -8 mmHg

## COc1cc2c(cc1OC)C(CCN1CCN(c3ccccc3Cl)CC1)OC(C)(C)C2 (centres undefined)
Rattus norvegicus [4]
  Delta blood pressure: inactive

## COc1cc2c(cc1OC)C(CN1CCN(c3ccccc3)CC1)OCC2 (centres undefined)
Rattus norvegicus [5]
  Delta blood pressure: -20 mmHg

## COc1cc2c(cc1OC)C(CCN1CCN(c3ccccc3Cl)CC1)OCC2 (centres undefined)
Rattus norvegicus [6]
  Delta blood pressure: 3 mmHg

## COc1cc2c(cc1OC)C(C)(C)COC2CCN1CCN(c2ccccn2)CC1 (centres undefined)
Rattus norvegicus [4]
  Delta blood pressure: inactive

## COc1cc2c(cc1OC)C(CCCN1CCN(c3ccccc3OC)CC1)(c1ccc(F)cc1)OCC2 (centres undefined)
Rattus norvegicus [4]
  Delta blood pressure: inactive

## COc1cc2c(cc1OC)C(C)(CCN1CCN(c3ccccc3OC)CC1)OCC2 (centres undefined)
Rattus norvegicus [7]
  Delta blood pressure: -9 mmHg

## COc1cc2c(cc1OC)C(CCN1CCN(c3cccc(Cl)c3)CC1)OC(C)(C)C2 (centres undefined)
Rattus norvegicus [4]
  Delta blood pressure: inactive

## COc1cc2c(cc1OC)C(CN1CCN(c3ccc(F)cc3)CC1)OCC2 (centres undefined)
Rattus norvegicus [8]
  Delta blood pressure: 0 mmHg

## COc1cc2c(cc1OC)C(CN1CCN(c3cccc(C(F)(F)F)c3)CC1)OCC2 (centres undefined)
Rattus norvegicus [9]
  Delta blood pressure: 2 mmHg

## COc1cc2c(cc1OC)C(C)(CCN1CCN(c3ccccn3)CC1)OCC2 (centres undefined)
Rattus norvegicus [4]
  Delta blood pressure: inactive

## COc1cc2c(cc1OC)C(CCN1CCN(c3ccccn3)CC1)OCC2 (centres undefined)
Rattus norvegicus [10]
  Delta blood pressure: -13 mmHg
Rattus norvegicus [11]
  Delta blood pressure: -12 mmHg

## COc1cc2c(cc1OC)C(C)(CCN1CCN(c3cccc(Cl)c3)CC1)OCC2 (centres undefined)
Rattus norvegicus [4]
  Delta blood pressure: inactive

## COc1cc2c(cc1OC)C(CN1CCN(c3ccccc3Cl)CC1)OCC2 (centres undefined)
Rattus norvegicus [4]
  Delta blood pressure: inactive

## COc1cc2c(cc1OC)C(C)(CCN1CCN(c3ccc(Cl)cc3)CC1)OCC2 (centres undefined)
Rattus norvegicus [12]
  Delta blood pressure: -8 mmHg

## COc1cc2c(cc1OC)C(CCCN1CCN(c3ccc(Cl)cc3)CC1)(c1ccc(F)cc1)OCC2 (centres undefined)
Rattus norvegicus [4]
  Delta blood pressure: inactive

## COc1cc2c(cc1OC)C(C)(CCCN1CCN(c3ccccc3Cl)CC1)OCC2 (centres undefined)
Rattus norvegicus [4]
  Delta blood pressure: inactive

## COc1cc2c(cc1OC)C(CCN1CCN(c3ccc(F)cc3)CC1)OC(C)(C)C2 (centres undefined)
Rattus norvegicus [13]
  Delta blood pressure: -16 mmHg

## COc1cc2c(cc1OC)C(CCCN1CCN(c3ccccc3Cl)CC1)(c1ccc(F)cc1)OCC2 (centres undefined)
Rattus norvegicus [4]
  Delta blood pressure: inactive

## COc1cc2c(cc1OC)C(C)(CCN1CCN(c3ccccc3Cl)CC1)OCC2 (centres undefined)
Rattus norvegicus [14]
  Delta blood pressure: -3 mmHg

## COc1cc2c(cc1OC)C(CCN1CCN(c3ccccc3OC)CC1)OC(C)(C)C2 (centres undefined)
Rattus norvegicus [15]
  Delta blood pressure: -17 mmHg
Rattus norvegicus [16]
  Delta blood pressure: -15 mmHg

## COc1cc2c(cc1OC)C(CN1CCN(c3cccc(Cl)c3)CC1)OCC2 (centres undefined)
Rattus norvegicus [4]
  Delta blood pressure: inactive

## COc1cc2c(cc1OC)C(CCCN1CCN(c3cccc(Cl)c3)CC1)(c1ccc(F)cc1)OCC2 (centres undefined)
Rattus norvegicus [4]
  Delta blood pressure: inactive

## COc1cc2c(cc1OC)C(C)(C)COC2CCN1CCN(c2cccc(C(F)(F)F)c2)CC1 (centres undefined)
Rattus norvegicus [17]
  Delta blood pressure: 0 mmHg

## COc1cc2c(cc1OC)C(C)(C)COC2CCN1CCN(c2ccccc2Cl)CC1 (centres undefined)
Rattus norvegicus [4]
  Delta blood pressure: inactive
